Test results: ChEMBL document CHEMBL4765263, “Design, synthesis, biological evaluation of 6-(2-amino-1H-benzo[d]imidazole-6-yl)quinazolin-4(3H)-one derivatives as novel anticancer agents with Aurora kinase inhibition” (Eur J Med Chem, 2020)

Experiments:
MDA-MB-231 = test: Cytotoxicity against human MDA-MB-231 cells assessed as reduction in cell viability incubated for 72 hrs by MTT assay; assay type: functional, cell-based; settings: MDA-MB-231, 72 h
In short: (§1)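 MTT viability assay. Cells kept in DMEM with 10% FBS at 37 °C and 5% CO2. Seeded at 5×10^3 cells per well and exposed to a range of compound concentrations from 20 mM DMSO stocks. IC50 is the mean of triplicate measurements.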

PC-3 = test: Cytotoxicity against human PC-3 cells assessed as reduction in cell viability incubated for 72 hrs by MTT assay; assay type: functional, cell-based; settings: PC-3, 72 h; in short: as §1
SH-SY5Y = test: Cytotoxicity against human SH-SY5Y cells assessed as reduction in cell viability incubated for 72 hrs by MTT assay; assay type: functional, cell-based; in short: as §1
[1] = Solubility of compound in water; assay type: physicochemical; settings: buffer

| solubility [1] | SMILES | IC50 (MDA-MB-231) [µM] | IC50 (PC-3) [µM] | IC50 (SH-SY5Y) [µM] |
| --- | --- | --- | --- | --- |
|  | CCS(=O)(=O)Nc1nc2ccc(-c3ccc4ncn(CCN5CCOCC5)c(=O)c4c3)cc2[nH]1 | > 20 | > 20 | > 20 |
| Soluble | CN(C)C(=O)Nc1nc2ccc(-c3ccc4ncn(CCN5CCOCC5)c(=O)c4c3)cc2[nH]1 | 4.85 | 6.45 | 3.92 |
|  | O=C(Nc1nc2ccc(-c3ccc4ncn(CCN5CCOCC5)c(=O)c4c3)cc2[nH]1)C1CC1 | 1.61 | 11.2 | 7.33 |
|  | O=C(Nc1nc2ccc(-c3ccc4ncn(CCN5CCOCC5)c(=O)c4c3)cc2[nH]1)c1ccccc1 | > 20 | > 20 | > 20 |
|  | CCC(=O)Nc1nc2ccc(-c3ccc4ncn(CCCN5CCOCC5)c(=O)c4c3)cc2[nH]1 | 1.22 | 3.21 | 1.68 |
